{"data": "Measured values from different studies", "target": "Serine/threonine-protein kinase D1 (PRKD1, Homo sapiens, UniProt Q15139)", "Residues used in one study (Q15139 1-912)": "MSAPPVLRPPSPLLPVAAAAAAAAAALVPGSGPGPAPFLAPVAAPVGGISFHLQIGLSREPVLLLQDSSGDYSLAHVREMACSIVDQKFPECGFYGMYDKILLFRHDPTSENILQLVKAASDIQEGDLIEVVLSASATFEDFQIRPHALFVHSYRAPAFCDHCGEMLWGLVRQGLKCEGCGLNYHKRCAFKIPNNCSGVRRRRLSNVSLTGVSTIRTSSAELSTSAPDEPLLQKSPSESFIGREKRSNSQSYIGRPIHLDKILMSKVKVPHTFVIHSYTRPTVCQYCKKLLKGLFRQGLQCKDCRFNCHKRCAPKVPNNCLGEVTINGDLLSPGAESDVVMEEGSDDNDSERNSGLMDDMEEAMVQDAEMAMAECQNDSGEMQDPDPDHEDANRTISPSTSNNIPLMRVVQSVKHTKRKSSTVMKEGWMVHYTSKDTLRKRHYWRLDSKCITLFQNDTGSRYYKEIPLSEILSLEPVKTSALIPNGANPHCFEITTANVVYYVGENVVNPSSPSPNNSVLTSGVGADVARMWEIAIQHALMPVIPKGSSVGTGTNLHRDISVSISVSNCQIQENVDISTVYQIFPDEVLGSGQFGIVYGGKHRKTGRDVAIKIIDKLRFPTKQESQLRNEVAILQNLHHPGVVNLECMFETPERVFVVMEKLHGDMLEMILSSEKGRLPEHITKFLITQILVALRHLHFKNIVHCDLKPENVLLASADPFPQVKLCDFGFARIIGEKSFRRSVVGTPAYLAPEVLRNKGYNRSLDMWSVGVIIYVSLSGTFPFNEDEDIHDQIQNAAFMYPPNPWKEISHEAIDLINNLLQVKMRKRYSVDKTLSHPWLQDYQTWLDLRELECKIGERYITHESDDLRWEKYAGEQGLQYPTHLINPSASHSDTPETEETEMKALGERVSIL"}
{"Structure (SMILES)": "CCCOc1ccc([C@@H]2[C@@H](C(=O)O)[C@H](c3ccc4c(c3)OCO4)CN2CC(=O)Nc2c(CC)cccc2CC)cc1", "read-out": "cell-free assay", "method": "competition with immobilised ligand", "concentration": "1 µM", "remaining binding": "96%"}
{"Structure (SMILES)": "O=C(c1ccc(Nc2ncc(Cl)c(-c3ccc(Cl)s3)n2)cc1)N1CCC(N2CCCC2)CC1", "read-out": "binding", "method": "competition with immobilised ligand", "concentration": "1 µM", "remaining binding": "32%"}
{"Structure (SMILES)": "COc1cnc(Nc2cccc(S(N)(=O)=O)c2)nc1N1CCN(c2ccccc2)C(=O)C1", "read-out": "binding", "method": "competition with immobilised ligand", "concentration": "1 µM", "remaining binding": "100%"}
{"Structure (SMILES)": "FC(F)(F)Oc1cccc(-c2cnc3ccc(-c4ccncc4)nn23)c1", "read-out": "cell-free assay", "method": "competition with immobilised ligand", "concentration": "5 µM", "remaining binding": "100%"}
{"Structure (SMILES)": "C[C@@H](c1ccc(-n2cnc3c(N)ncnc32)cc1)N1CCc2nn(C)c(Cc3ccccc3)c2C1=O", "read-out": "binding", "method": "competition with immobilised ligand", "concentration": "0.1 µM", "remaining binding": "48%"}
{"Structure (SMILES)": "CC1CCCN1c1nccc(-c2cnn3ncccc23)n1 (stereo not drawn)", "read-out": "binding", "concentration": "1 µM", "remaining binding": "100%"}
{"Structure (SMILES)": "c1cncc(-c2cccc(Nc3nccc(NC4CCCCC4)n3)c2)c1", "read-out": "binding", "method": "competition with immobilised ligand", "concentration": "10 µM", "remaining binding": "11%"}
{"Structure (SMILES)": "CO[C@@H](C)c1c(Nc2ccc([C@H](N(C)C(=O)C3CCS(=O)(=O)CC3)C(F)(F)F)cc2)cnc2cc(Cl)nn12", "read-out": "cell-free assay", "method": "competition with immobilised ligand", "concentration": "1 µM", "remaining binding": "100%"}
{"Structure (SMILES)": "COc1ccnn2ncc(-c3ccnc(N(C)C)n3)c12", "read-out": "binding", "concentration": "1 µM", "remaining binding": "100%"}
{"Structure (SMILES)": "COc1ncc2cc3ccccc3nc2c1C#N", "read-out": "cell-free assay", "method": "competition with immobilised ligand", "concentration": "5 µM", "remaining binding": "87%"}
{"Structure (SMILES)": "CC(=O)c1c(NS(C)(=O)=O)c2cc(-c3ccc(Cl)cc3)c(-c3ccc(Cl)cc3Cl)nc2n(C)c1=O", "read-out": "cell-free assay", "method": "competition with immobilised ligand", "concentration": "1 µM", "remaining binding": "100%"}
{"Structure (SMILES)": "CCN1CCN(Cc2ccc(C(=O)Nc3ccc(C)c(Oc4ccc5c(c4)CC(=O)N5)c3)cc2C(F)(F)F)CC1", "read-out": "binding", "method": "competition with immobilised ligand", "concentration": "1 µM", "remaining binding": "96%"}
{"Structure (SMILES)": "c1cnn2ncc(-c3ccnc(N4CCC45COC5)n3)c2c1", "read-out": "binding", "concentration": "1 µM", "remaining binding": "87%"}
{"Structure (SMILES)": "Cc1cc(NC(=O)c2cccc(S(F)(F)(F)(F)F)c2)cc(-n2ccn3nc(-c4cccnc4)cc23)c1", "read-out": "cell-free assay", "method": "competition with immobilised ligand", "concentration": "1 µM", "remaining binding": "100%"}
{"Structure (SMILES)": "N[C@H]1CCN(c2nccc(-c3cnn4ncccc34)n2)C1", "read-out": "binding", "concentration": "1 µM", "remaining binding": "65%"}
{"Structure (SMILES)": "O=C(c1ccc(Nc2nccc(-c3cc4ccccc4s3)n2)cc1)N1CCC(N2CCCC2)CC1", "read-out": "binding", "method": "competition with immobilised ligand", "concentration": "1 µM", "remaining binding": "64%"}
{"Structure (SMILES)": "O=S(=O)(NC1CCC(c2cc(F)ccc2F)(S(=O)(=O)c2ccc(Cl)cc2)CC1)C(F)(F)F (stereo not drawn)", "read-out": "cell-free assay", "method": "competition with immobilised ligand", "concentration": "1 µM", "remaining binding": "100%"}
{"Structure (SMILES)": "CN(C)c1ncc(F)c(-c2cnn3ncccc23)n1", "read-out": "binding", "concentration": "1 µM", "remaining binding": "100%"}
{"Structure (SMILES)": "CN([C@@H]1CCc2c(CC(=O)O)c3cc(S(C)(=O)=O)ccc3n2C1)S(=O)(=O)c1ccc(F)cc1", "read-out": "cell-free assay", "method": "competition with immobilised ligand", "concentration": "1 µM", "remaining binding": "75%"}
{"Structure (SMILES)": "Cc1cnn2ncc(-c3ccnc(N(C)C)n3)c2c1", "read-out": "binding", "concentration": "1 µM", "remaining binding": "95%"}
{"Structure (SMILES)": "O=C(Nc1c[nH]nc1C(=O)NC1CCNCC1)c1cc(F)cc(F)c1", "read-out": "binding", "method": "competition with immobilised ligand", "concentration": "1 µM", "remaining binding": "94%"}
